The source made the active and inactive calls. The rule behind the calls is not given here.

We go through 20 compounds from ChEMBL document CHEMBL1145447, “Synthetic studies of neoclerodane diterpenes from Salvia divinorum: preparation and opioid receptor activity of salvinicin analogues” (J Med Chem, 2007).

Experiment [1] has as its target T1, Mu-type opioid receptor (Homo sapiens, UniProt P35372). The experiment is described as follows: Displacement of [125I]IOXY from human mu opioid receptor expressed in CHO cells. Format: cell-based. The gist of the method:
(§1)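 Membranes from CHO cells stably transfected with the respective human opioid receptor cDNA (hMOR-, hDOR-, hKOR-CHO). Incubation in 50 mM Tris-HCl pH 7.4 with bacitracin, bestatin, leupeptin and chymostatin. Nonspecific binding is defined with 10 µM naloxone. Ki is the mean ± SD of at least two independent determinations.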
(In a radioligand displacement assay an active substance lowers the binding of a labelled ligand.)

For experiment [2], the target named is T2, Delta-type opioid receptor (Homo sapiens, UniProt P41143). In words: Displacement of [125I]IOXY from human delta opioid receptor expressed in CHO cells. The format is cell-based. The method in brief:
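Membranes from CHO cells stably transfected with the respective human opioid receptor cDNA (hMOR-, hDOR-, hKOR-CHO). Radioligand [125I]IOXY (SA 2200 Ci/mmol) labels µ, δ and κ sites. Incubation in 50 mM Tris-HCl pH 7.4 with bacitracin, bestatin, leupeptin and chymostatin. Nonspecific binding is defined with 10 µM naloxone. Ki is the mean ± SD of at least two independent determinations.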

The target in experiment [3] is T3, Kappa-type opioid receptor (Homo sapiens, UniProt P41145). In words: Displacement of [125I]IOXY from human kappa opioid receptor expressed in CHO cells. The format is cell-based. The method in brief:
as §1

The target in experiment [4] is Opioid receptors; mu & kappa (Homo sapiens) (UniProt P41145+P35372). In words: Selectivity for kappa opioid receptor over mu opioid receptor. The format is protein assay.
Experiment [5] concerns the target Opioid receptors; delta & kappa (Homo sapiens) (UniProt P41145+P41143). In words: Selectivity for kappa opioid receptor over delta opioid receptor. The format is protein assay.
Experiment [6] has as its target T1, Mu-type opioid receptor. In words: Antagonist activity at human mu opioid receptor expressed in CHO cells by [35S]GTP-gamma-S binding assay. The format is functional, cell-based. The method in brief: (§2)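 Antagonism is measured in a [35S]GTP-γ-S binding assay in CHO cells stably transfected with human δ, κ or µ opioid receptor cDNA. Result is given as Ke, the mean ± SD of at least two independent determinations. Test compounds come from 10 mM stocks in 100% DMSO + 10 mM 2-mercaptoethanol, stored at -80 °C. They are diluted in buffer containing 1 mg/mL BSA.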
A general note: GTPγS resists hydrolysis and so accumulates on activated G proteins.

The target of experiment [7] is T2, Delta-type opioid receptor. In words: Antagonist activity at human delta opioid receptor expressed in CHO cells by [35S]GTP-gamma-S binding assay. Format: functional, cell-based. The gist of the method: as §2
Experiment [8] addresses T3, Kappa-type opioid receptor. The experiment is described as follows: Antagonist activity at human kappa opioid receptor expressed in CHO cells by [35S]GTP-gamma-S binding assay. The format is functional, cell-based. The method in brief:
as §2

Experiment [9] has as its target T3, Kappa-type opioid receptor. In words: Activity at human kappa opioid receptor expressed in CHO cells by [35S]GTP-gamma-S binding assay relative to U69593. Format: functional, cell-based. The gist of the method: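 [35S]GTP-γ-S binding in hKOR-CHO cells (stably transfected human receptor). Emax is the percent stimulation relative to the maximal stimulation by U69,593 run in parallel. EC50 and Emax are the mean ± SE of at least three independent experiments. Emax is compared with U69,593 by one-way ANOVA with Dunnett's test. Drug dilutions are made in buffer with 1 mg/mL BSA, from 10 mM DMSO/2-mercaptoethanol stocks.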

T3 sequence (P41145 whole entry): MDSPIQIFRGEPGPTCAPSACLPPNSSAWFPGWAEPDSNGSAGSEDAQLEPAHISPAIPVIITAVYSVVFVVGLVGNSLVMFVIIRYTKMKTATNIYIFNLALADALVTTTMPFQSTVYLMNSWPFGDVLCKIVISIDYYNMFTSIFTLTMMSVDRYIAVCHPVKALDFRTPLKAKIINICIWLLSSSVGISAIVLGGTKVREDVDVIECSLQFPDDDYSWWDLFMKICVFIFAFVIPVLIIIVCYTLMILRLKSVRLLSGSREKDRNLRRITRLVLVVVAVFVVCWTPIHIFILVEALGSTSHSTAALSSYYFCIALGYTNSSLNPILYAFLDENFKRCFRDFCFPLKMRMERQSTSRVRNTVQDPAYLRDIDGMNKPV
T1 sequence (P35372 whole entry): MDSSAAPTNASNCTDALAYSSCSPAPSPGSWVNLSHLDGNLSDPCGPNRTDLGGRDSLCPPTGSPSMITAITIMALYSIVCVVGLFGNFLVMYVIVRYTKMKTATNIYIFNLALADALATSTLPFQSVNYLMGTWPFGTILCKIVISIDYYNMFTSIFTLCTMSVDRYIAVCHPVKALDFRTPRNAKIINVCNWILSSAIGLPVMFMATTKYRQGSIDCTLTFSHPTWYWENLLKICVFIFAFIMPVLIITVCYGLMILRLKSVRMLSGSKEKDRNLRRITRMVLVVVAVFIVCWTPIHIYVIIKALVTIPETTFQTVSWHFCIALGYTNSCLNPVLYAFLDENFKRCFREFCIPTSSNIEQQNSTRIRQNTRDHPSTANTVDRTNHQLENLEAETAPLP
Opioid receptors; mu & kappa (Homo sapiens), sequence (P35372 whole entry, looked up): as the sequence (P35372 whole entry) above
Opioid receptors; mu & kappa (Homo sapiens), sequence (P41145 whole entry, looked up): as the sequence (P41145 whole entry) above
T2 sequence (P41143 whole entry): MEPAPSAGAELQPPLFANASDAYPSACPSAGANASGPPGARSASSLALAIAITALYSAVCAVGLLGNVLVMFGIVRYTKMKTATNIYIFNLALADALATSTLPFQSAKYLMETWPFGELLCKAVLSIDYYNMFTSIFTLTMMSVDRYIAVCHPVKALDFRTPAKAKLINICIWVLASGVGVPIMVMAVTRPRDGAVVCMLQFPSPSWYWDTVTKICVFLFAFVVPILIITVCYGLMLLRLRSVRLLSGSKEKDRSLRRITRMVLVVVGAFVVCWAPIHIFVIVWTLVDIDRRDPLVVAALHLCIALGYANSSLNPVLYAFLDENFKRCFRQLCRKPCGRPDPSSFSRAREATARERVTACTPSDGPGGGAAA
Opioid receptors; delta & kappa (Homo sapiens), sequence (P41143 whole entry, looked up): as the sequence (P41143 whole entry) above
Opioid receptors; delta & kappa (Homo sapiens), sequence (P41145 whole entry, looked up): as the sequence (P41145 whole entry) above

What is called Ki is the equilibrium dissociation constant of an inhibitor or competing ligand from its target. High values mean a looser hold on the target, low ones a stronger hold on the target. As to `COC(=O)[C@@H]1C[C@H](OC(C)=O)C(=O)[C@H]2[C@@]1(C)CC[C@H]1C(=O)OC([C@]3(O)[C@@H](OC)O[C@@H](OC)[C@H]3OC(C)=O)C[C@]21C` (some centres not stated), the inhibitory constant (Ki) (on Mu-type opioid receptor [1]; in experiment [2]; in [3]) was over 10 µM in each case.
As to `COC(=O)[C@@H]1C[C@H](OC(C)=O)C(=O)[C@H]2[C@@]1(C)CC[C@H]1C(=O)O[C@H]([C@]3(O)[C@H](OC)O[C@H](OC)[C@H]3O)C[C@]21C` [SALVINICIN A], the Ki at Mu-type opioid receptor [1] is over 10 µM; in experiment [2] it was over 10 µM; in experiment [3] it was 0.39 µM. Besides, the Ratio Ki in [4] and in [5] was over 26 throughout.
On to `COC(=O)[C@@H]1C[C@H](OC(C)=O)C(=O)[C@@H]2[C@@]3(C)C[C@@H](c4nc(C)no4)OC(=O)[C@H]3CC[C@]21C`, for which the Ki is over 10 µM at Mu-type opioid receptor [1], over 10 µM in experiment [2], 0.99 µM in experiment [3] and 1.53 µM at Mu-type opioid receptor [6]. For the same compound, the Ratio Ki in [4] and in [5] was over 10 throughout. The Ke in experiment [7] is 4.23 µM; in experiment [8], 5680 nM.
Regarding `COC(=O)[C@@H]1C[C@H](OC(C)=O)C(=O)[C@H]2[C@@]1(C)CC[C@H]1C(=O)OCC[C@]21C`, the Ki at Mu-type opioid receptor [1] was over 10 µM; in [2], over 10 µM; in [3], 3.4 µM. Also, the Ratio Ki in [4] and in [5] was over 3 in each case.
Regarding `COC(=O)[C@@H]1C[C@H](OC(C)=O)C(=O)[C@H]2[C@@]1(C)CC[C@H]1C(=O)O[C@H](C3CC(OC)OC3OC)C[C@]21C` (some centres not stated), the inhibition constant (Ki) on Mu-type opioid receptor [1] is 4.81 µM; in experiment [2], over 10 µM; in experiment [3] it was 0.04 µM. For the same compound, the Ratio Ki was 120 in experiment [4] and over 250 in experiment [5].
In the case of `COC(=O)[C@@H]1C[C@H](OC(C)=O)C(=O)[C@H]2[C@@]1(C)CC[C@H]1C(=O)O[C@H](C3CCOC3)C[C@]21C` (some centres not stated), the results for the inhibition constant Ki in experiment [2] and in experiment [3] were over 10 µM and 0.014 µM, respectively.
As to `COC(=O)[C@@H]1C[C@H](OC(C)=O)C(=O)[C@@H]2[C@@](C)(CCC3CCOC3)[C@H](C(=O)O)CC[C@]21C` (some centres not stated), the Ki at Mu-type opioid receptor [1] was over 10 µM; in experiment [2] it was over 10 µM; in experiment [3], 0.91 µM. For the same compound, the Ratio Ki in [4] and in experiment [5] was over 10 throughout.
In the case of `COC(=O)[C@@H]1C[C@H](OC(C)=O)C(=O)[C@H]2[C@@]1(C)CC[C@H]1C(=O)O[C@H](C3=NCCO3)C[C@]21C`, the Ki on Mu-type opioid receptor [1] is over 10 µM; in experiment [2], over 10 µM; in [3] it was 0.3 µM. The Ratio Ki in [4] and in experiment [5] was over 30 throughout.
As to `COC(=O)[C@@H]1C[C@H](OC(C)=O)C(=O)[C@H]2[C@@]1(C)CC[C@H]1C(=O)O[C@H](c3nc(C)no3)C[C@]21C`, the Ki was over 10 µM at Mu-type opioid receptor [1], over 10 µM in [2], 0.056 µM in [3] and 0.43 µM at Mu-type opioid receptor [6]. In addition, the Ratio Ki in experiment [4] and in experiment [5] was over 170 throughout. The result in experiment [7] was inactive. In experiment [8], this compound had a Ke of 360 nM.
For the compound `COC(=O)[C@@H]1C[C@H](OC(C)=O)C(=O)[C@H]2[C@@]1(C)CC[C@H]1C(=O)O[C@H](C3=CC(=O)OC3O)C[C@]21C` (some centres not stated), the Ke worked out at 760 nM on Mu-type opioid receptor [6], 2.83 µM in [7] and 440 nM in experiment [8].
Usually EC50 stands for the concentration needed to bring the measured effect to its halfway point. The Emax is the size of the effect at its maximum, as opposed to the concentration needed. With `COC(=O)[C@@H]1C[C@H](OC(C)=O)C(=O)[C@H]2[C@@]1(C)CC[C@H]1C(=O)O[C@H]([C@@H]3C[C@@H](OC)O[C@@H]3OC)C[C@]21C`, the Ki at Mu-type opioid receptor [1] was over 10 µM; in experiment [2], over 10 µM; in experiment [3], 0.025 µM; at Mu-type opioid receptor [6] it was 1.37 µM. Further, the Ratio Ki in experiment [4] and in [5] was over 400 throughout. Further, the Ke in experiment [7] is over 10 µM. This compound yielded an EC50 in [8] of 2.35 µM. In [9], the maximal effect (Emax) is 95%.
In the case of `COC(=O)[C@@H]1C[C@H](OC(C)=O)C(=O)[C@H]2[C@@]1(C)CC[C@H]1C(=O)O[C@H](C3=C[C@@H](OC)O[C@H]3OC)C[C@]21C`, the Ki on Mu-type opioid receptor [1] was 3.74 µM; in [2], over 10 µM; in [3] it was 0.18 µM; at Mu-type opioid receptor [6] it was 2.93 µM. Also, the Ratio Ki is 21 in [4] and over 55 in experiment [5]. Further, the figures for the Ke in [7] and in experiment [8] were 1.28 µM and 2370 nM, respectively.
With `COC(=O)[C@@H]1C[C@H](OC(C)=O)C(=O)[C@H]2[C@@]1(C)CC[C@H]1C(=O)O[C@H]([C@@H]3C[C@@H](OC)O[C@H]3OC)C[C@]21C`, the figures for the inhibition constant Ki (at Mu-type opioid receptor [1]; in experiment [2]; in experiment [3]) were over 10 µM, over 10 µM and 0.125 µM, respectively. Moreover, the Ratio Ki in experiment [4] and in experiment [5] was over 80 throughout. Also, the outcome (at Mu-type opioid receptor [6]; in experiment [7]; in experiment [8]) was inactive.
On to `COC(=O)[C@@H]1C[C@H](OC(C)=O)C(=O)[C@H]2[C@@]1(C)CC[C@H]1C(=O)O[C@H](C3=C[C@@H](OC)O[C@@H]3OC)C[C@]21C`, for which the Ki at Mu-type opioid receptor [1] was 3.19 µM; in experiment [2] it was over 10 µM; in experiment [3] it was 0.42 µM; on Mu-type opioid receptor [6] it was 2.32 µM. Besides, the results for the Ratio Ki in experiment [4] and in experiment [5] were 8 and over 23, respectively. Moreover, the results for the Ke in [7] and in experiment [8] were 3.28 µM and 9700 nM, respectively.
`COC(=O)[C@@H]1C[C@H](OC(C)=O)C(=O)[C@H]2[C@@]1(C)CC[C@H]1C(=O)O[C@H]([C@@H]3CCOC3)C[C@]21C`: the values for the Ki (on Mu-type opioid receptor [1]; in [2]; in [3]) were 9.79 µM, over 10 µM and 0.0037 µM, respectively. Also, the result (at Mu-type opioid receptor [6]; in experiment [7]) was inactive. This compound also displayed a 50% effective concentration (EC50) in experiment [8] of 0.75 µM. Moreover, the Emax in experiment [9] came to 81%.
For `COC(=O)[C@@H]1C[C@H](OC(C)=O)C(=O)[C@H]2[C@@]1(C)CC[C@H]1C(=O)O[C@H](c3ccoc3Br)C[C@]21C`, the Ki amounted to 1.45 µM at Mu-type opioid receptor [1] and 7.62 µM in experiment [2]. This compound returned an Emax in experiment [9] of 104%.
Consider `COC(=O)[C@@H]1C[C@H](OC(C)=O)C(=O)[C@@H]2[C@@]3(C)C[C@@H]([C@]4(O)[C@@H](OC)O[C@@H](OC)[C@H]4O)CC(=O)[C@@H]3CC[C@]21C` [SALVINICIN B], for which the Ki on Mu-type opioid receptor [1] is over 10 µM; in experiment [2], over 10 µM; in [3], 7.02 µM. Moreover, the Ratio Ki in experiment [4] and in experiment [5] was 1.4 in each case.
As for `COC(=O)[C@@H]1C[C@H](OC(C)=O)C(=O)[C@H]2[C@@]1(C)CC[C@H]1C(=O)OC([C@]3(O)[C@H](OC)O[C@H](OC)[C@H]3OC(C)=O)C[C@]21C` (some centres not stated), the inhibition constant (Ki) (at Mu-type opioid receptor [1]; in experiment [2]; in experiment [3]) was over 10 µM each time.
Consider `COC(=O)[C@@H]1C[C@H](OC(C)=O)C(=O)[C@H]2[C@@]1(C)CC[C@H]1C(=O)O[C@H](C3=CC(OC)OC3OC)C[C@]21C` (some centres not stated), for which the Ki on Mu-type opioid receptor [1] was over 10 µM; in [2], over 10 µM; in [3], 0.44 µM. Also, the Ratio Ki in experiment [4] and in experiment [5] was over 20 in each case.
`COC(=O)[C@@H]1C[C@H](O)C(=O)[C@H]2[C@@]1(C)CC[C@H]1C(=O)O[C@H](c3ccoc3)C[C@]21C` [SALVINORIN B]: the Ki (at Mu-type opioid receptor [1]; in [2]) was over 10 µM each time.
